Screening data: PubChem BioAssay, several laboratories
G6PDH CS = L. mesenteroides G6PDH inhibition counter-screen. Purified L. mesenteroides G6PDH, diaphorase/resazurin coupled fluorescence, 45 min. inhibition, % at 5 µM. actives 0.12% (n = 200,000)
Diaph act CS = activates diaphorase or chemically reduces, flagging diaphorase assay artifacts | actives 0.005% (n = 190,000) | AID 1229 | Diaphorase/resazurin coupled assay, resorufin fluorescence, 16 min; hits give high values; 1 = vehicle wells, 0 = NADH-free wells | activation factor at 20 µM;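 active = diaphorase activity raised at least twofold by the compound at 20 µM; inactive = activation factor below 2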
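Assay system: bacterial diaphorase enzyme (C. kluyveri) / Input: enzyme 0.07 U/mL final / Medium: 50 mM HEPES pH 7.4 with 4.542 mM MgCl2, 0.005% Tween 20 / Doses: single compound dose of 20 µM, 1% DMSO final / Incubation: 16 min enzyme reaction, ambient temperature / Signal: fluorescence, excitation 544 nm and emission 590 nm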
WT yeast gro inh = growth inhibition of WT yeast, mitochondrial fusion screen; inhibition, % at 10 µM; mitochondrial fusion phenotypic screen, WT strain; actives 2.1% (n = 190,000); in the data active = inhibition above about 58%; tested in S. cerevisiae
Lmaj promast = reduces viability of Leishmania major promastigotes | resazurin fluorescence viability | inhibition, % at 10 µM | actives 9% (n = 200,000) | AID 1063;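 also: promastigotes grown with compound for 44 hours at 28 °C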
Diaphorase inh = counter-screen for diaphorase-based assays: diaphorase inhibitors and chemical oxidizers; diaphorase resazurin-to-resorufin fluorescence, NADH, 16 min; bacterial (C. kluyveri) enzyme, not human; inhibition, % at 20 µM; actives 0.69% (n = 190,000); AID 1217;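 active = primary screen inhibition at 20 µM above a set limit, cut at about 50% in these data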;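 also: plate controls were DMSO with full reaction for no effect and wells lacking NADH for full effect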
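Detection: fluorescence of resorufin formed from resazurin, Ex 544/Em 590 nm; test system: Clostridium kluyveri diaphorase enzyme; amount: 0.14 U/mL diaphorase, enzyme working solution; times: 16-min room-temperature incubation before reading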
Numbers without * were called inactive; . = no result shown. Sampled rows, rich in hits. Any-hit rate of the full collection: about 11%. Rule as the data show it, unless noted: active = inhibition above about 50%; inactive = the rest.

SMILES	G6PDH CS	Diaph act CS	WT yeast gro inh	Lmaj promast	Diaphorase inh
CC(C)CCN(C(=O)COc1ccc(C#N)cc1)c1c(N)n(Cc2ccccc2)c(=O)[nH]c1=O	4.6	1	-0.8	-1.3	2.1
O=S(=O)(Nc1nc(-c2sccc2Cl)cs1)c1cc(Cl)ccc1Cl	4.1	0.8	-20.3	-9.4	21.8
CCOC(=O)C(C)(C)N(Cc1ccccc1C)S(=O)(=O)c1ccc(Cl)c([N+](=O)[O-])c1	1.4	0.8	41.5	99.8*	24.9
CCN(CC)C(=O)CSc1nc2c(sc(=S)n2-c2ccccc2)c(=O)[nH]1	1.6	0.3	17.6	-2.9	68.7*
Cc1ccc2c(c1)N(C(=O)c1ccco1)C(C)(C)c1ssc(=S)c1-2	-0.7	0.9	40.6	97.8*	12.1
Cc1cc(C)c(C(=O)/C=C/c2cccc3ccccc23)c(=O)[nH]1	-9.3	0.9	-14.9	99.9*	9.6
COc1cccc2c1C(=O)c1c(O)c3c(c(O)c1C2=O)C[C@@](O)(C(C)=O)C[C@@H]3O[C@H]1C[C@H](N)[C@H](O)[C@H](C)O1	18.1	0.9	66.8*	100.3*	5.3
Cc1cccc(C(=O)NC(C(=O)Nc2nc(-c3ccccn3)cs2)C(C)C)c1 (centres undefined)	2.9	1	72.5*	97.9*	-2.3
Oc1ccc(CNc2ccccc2F)c2cccnc12	20.4	0.1	10.6	73.1*	88.9*
CS(=O)(=O)N1CCC(C(=O)c2cccc(Cl)c2)CC1	-2.4	0.9	8.2	-3.4	11.1
CCOCCCNC(=S)N1CCN(Cc2ccc3c(c2)OCO3)CC1	4.1	0.8	4.7	73.9*	18.9
Cc1ccc(Cn2ncc3c(NCCCN4CCOCC4)ncnc32)cc1	8.3	0.9	1.6	-3.0	11.2
Cc1ccc(C(C(=O)Nc2ccc3c(c2)OCO3)N(C)C(=O)/C=C\c2ccc3c(c2)OCO3)cc1 (centres undefined)	-11.4	0.8	16.8	87.0*	23.1
O=C(Cc1ccccc1)N[C@@H](Cc1ccccc1)c1nc2ccccc2[nH]1	0.1	0.9	1.4	-6.5	11.9
COCCN1CC(=O)N(c2cccc(C)c2C)C(c2ccc(Cl)cc2)C1=O (centres undefined)	10.5	0.8	-12.8	0.3	17.8
COc1ccccc1-c1cc2nc(C)c(CCC(=O)NC(C)CCc3ccco3)c(C)n2n1 (centres undefined)	3.0	0.8	14.3	97.9*	17.5
Cc1cc(NC(=O)Cn2c(=O)n(CCCCC(=O)NC3CCN(Cc4ccccc4)CC3)c(=O)c3ccccc32)n[nH]1	-0.7	1.1	-8.5	-2.3	-7.6
CCOC(=O)C1=C(C)N=C2SC(C)C(=O)N2C1c1ccc(OCC)c(OCC)c1 (centres undefined)	-13.1	0.9	-14.6	-5.2	13.7
CCC(C)NCCOCCSc1ccc(Cl)cc1 (centres undefined)	5.5	0.8	-8.1	97.4*	17.5
CC(OC(=O)c1ccncc1)C(=O)Nc1cccc(Cl)c1 (centres undefined)	2.1	0.8	-21.8	3.1	16.2
c1cncc(N=c2scc(-c3cccc4ccccc34)n2CCCn2ccnc2)c1	1.4	0.9	10.0	79.9*	14.4
CCOC(=O)C(NS(=O)(=O)c1ccccc1)(C(F)(F)F)P(=O)(OCC(C)C)OCC(C)C (centres undefined)	3.6	1	2.3	-12.7	-3.5
CCOc1cc(CNc2ccc(O)cc2)cc(Br)c1OCc1ccccc1F	-13.9	0.8	13.3	80.4*	23.1
CCOC(=O)c1c(-c2ccccc2)csc1NC(=O)C(C)NCCCN1CCOCC1 (centres undefined)	-2.3	0.8	-4.7	26.5	15.8
COc1cccc(NC(=O)Nc2nccc(C)n2)c1	-4.9	1	24.6	-2.1	4.1
SMILES	G6PDH CS	Diaph act CS	WT yeast gro inh	Lmaj promast	Diaphorase inh
Cc1ccc(NC(=O)ON=C2CCCC2)cc1	-5.3	0.8	8.9	84.2*	18.2
CCc1cccc(CC)c1-n1c(SCn2nnc3ccccc3c2=O)nnc1-c1cccnc1	-1.1	0.8	4.8	67.2*	15.4
OCCN1CCN(c2nc(NCc3ccco3)c3ccccc3n2)CC1	1.1	1	-12.8	25.0	1.9
c1ccc(-c2ccc(CN3CCN(c4ncccn4)CC3)cc2)cc1	5.4	0.9	8.5	-0.8	6.0
Cc1cccc(NC(=S)NC2CC3CCCC(C2)N3Cc2cccs2)c1 (centres undefined)	1.0	0.9	-0.9	89.3*	8.1
COc1ccc(C(C)=O)cc1CSc1nc2ccccc2c(=O)n1-c1cccc(C)c1	-25.2	0.8	64.8*	18.0	20.8
COC(=O)C(Cc1cnc[nH]1)NC(=O)C1CCC(=O)N1 (centres undefined)	-0.9	0.9	4.3	5.4	9.8
COc1ccc(C(=O)C2CCCN(C(=O)COc3ccc(C(C)=O)cc3)C2)cc1F (centres undefined)	13.7	0.3	-14.7	6.8	70.4*
CSc1ccc(/C=N/NC(=O)CNc2ccc3ccccc3c2)cc1	-3.7	0.8	64.9*	-1.4	24.8
COc1ccc(-c2[nH]ncc2Oc2ccccc2OC)c(O)c1	6.2	0.8	44.9	5.1	20.3
CCC(C)(C)n1nnnc1C(c1cc2cc(C)ccc2[nH]c1=O)N1CCCc2ccccc21 (centres undefined)	6.2	0.3	-33.3	2.3	69.6*
COCCNC(=O)C(OC(=O)CC1Sc2ccccc2NC1=O)c1ccccc1 (centres undefined)	9.9	1.2	3.7	-1.3	-16.7
CCN(Cc1nc2ccccc2c(=O)[nH]1)Cc1cc(=O)oc2cc(OC)ccc12	0.8	0.8	10.5	8.6	24.4
CCN(CC)CCCn1c(=S)[nH]c2ccccc2c1=O	9.9	1	3.2	0.6	-2.1
C=CCn1cc(/C=N/Nc2nc3ccccc3[nH]2)c2ccccc21	-10.7	1	65.1	100.5*	3.9
CC(C)CCn1c(=O)c2ccccc2c2ccccc2c1=O	2.5	0.8	59.2*	-7.4	18.0
COc1cc([N+](=O)[O-])ccc1NC(=O)CSc1nccn1C	6.7	0.9	-4.2	9.5	13.0
O=C(CSc1nc2ccccc2c(=O)n1NC(=O)Cc1ccccc1)NCc1ccccc1Cl	-0.8	0.9	2.3	35.0	6.4
CC(C)(CO)NCc1cccc(OCc2ccc(Cl)cc2)c1	-5.5	1	12.3	31.1	1.6
S=C(Nc1ccccc1Cl)N(CCCN1CCOCC1)Cc1ccco1	-10.2	1	-1.4	85.0*	0.0
Cc1cc(C)nc(NC(=O)c2ccc(COc3ccccc3Cl)cc2)c1	1.0	0.8	65.2*	5.7	17.5
O=[N+]([O-])c1cc(O)c2ncccc2c1	42.8	0.5	21.0	100.1*	52.1*
CC1(c2ccc([N+](=O)[O-])cc2)CC(C)(C)N(C(=O)c2ccccc2)c2ccccc21 (centres undefined)	9.8	0.9	77.1*	10.7	5.9
Cc1cc2cc(CN(Cc3cccs3)C(=S)NCc3ccco3)c(=O)[nH]c2cc1C	-22.1	0.7	21.7	87.8*	27.6
CCCOc1ccc(N2CC(C(=O)Nc3ccc(N4CCOCC4)cc3)CC2=O)cc1 (centres undefined)	-4.1	1	-0.7	-5.6	-2.0
CC(C)NC(=O)c1cc(-n2cnnc2)ccc1Cl	5.5	1	-5.6	-0.6	2.9
